Data published in ChEMBL document CHEMBL1129688, “ATP-citrate lyase as a target for hypolipidemic intervention. Design and synthesis of 2-substituted butanedioic acids as novel, potent inhibitors of the enzyme” (J Med Chem, 1996).
Blank lines part the entries; values can stand above or below the molecule they belong to.

What was measured:
[1] = tested on: HepG2; assay: Percent reduction of fatty acid synthesis in human hepatoma cell line HepG2 at 100 uM concentration; type: functional; design: scale not given: the % may be the effect or the level left
How it was run: (§1)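 HepG2 cells were grown in DMEM with Hepes, bicarbonate, glutamine and 10% FCS to 80–90% confluence, then kept overnight serum-free. Vehicle or compound was added at the stated final concentration for 2.5 h. ³H2O (71 μCi/mmol) was present for the final 90 min. Synthesis rates came from ³H incorporated into cellular cholesterol or fatty acids, relative to vehicle control.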

[2] = tested on: HepG2; assay: Percent control of ATP levels in human hepatoma cell line, HepG2 at 100 uM concentration; type: functional
How it was run: (§2)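 Serum-starved HepG2 cells (grown to 80–90% confluence in DMEM/10% FCS, then overnight without serum) were exposed to vehicle or compound at the stated final concentration for 2.5 h. Cellular ATP was then measured as a toxicity check and expressed as % of vehicle control.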

[3] = tested on: HepG2; assay: Percent control of ATP levels in human hepatoma cell line, HepG2 at 1000 uM concentration; type: functional; how it was run: as §2
[4] = tested on: HepG2; assay: Percent reduction of fatty acid synthesis in human hepatoma cell line HepG2 at 1000 uM concentration; type: functional; how it was run: as §1
[5] = tested on: HepG2; assay: Percent reduction of cholesterol synthesis in human hepatoma cell line HepG2 at 1000 uM concentration; type: functional; how it was run: as §1
[6] = tested on: HepG2; assay: Percent control of ATP levels in human hepatoma cell line HepG2 at 30 uM concentration; type: functional; how it was run: as §2
[7] = tested on: HepG2; assay: Percent control of ATP levels in human hepatoma cell line HepG2 at 10 uM concentration; type: functional; how it was run: as §2
[8] = tested on: HepG2; assay: Percent reduction of cholesterol synthesis in human hepatoma cell line HepG2 at 100 uM concentration; type: functional; design: scale not given: the % may be the effect or the level left; how it was run: as §1
[9] = tested on: HepG2; assay: Percent control of ATP levels in human hepatoma cell line HepG2 at 100 uM concentration; type: functional; how it was run: as §2
[10] = tested on: HepG2; assay: Percent reduction of cholesterol synthesis in human hepatoma cell line HepG2 at 20 uM concentration; type: functional; design: scale not given: the % may be the effect or the level left; how it was run: as §1
[11] = tested on: HepG2; assay: Percent reduction of fatty acid synthesis in human hepatoma cell line HepG2 at 20 uM concentration; type: functional; design: scale not given: the % may be the effect or the level left; how it was run: as §1
[12] = tested on: HepG2; assay: Percent control of ATP levels in human hepatoma cell line HepG2 at […] uM concentration; type: functional
[13] = tested on: HepG2; assay: Percent control of ATP levels in human hepatoma cell line HepG2 at 20 uM concentration; type: functional; how it was run: as §2
[14] = biological target: T1, ATP-citrate synthase (Rattus norvegicus, UniProt P16638); assay: Inhibition of recombinant ATP-Citrate Lyase activity as […] dehydrogenase catalyzed reduction of oxaloacetate by NADH; conditions: in the assay text read “purified rat ATP-Citrate Lyase” for “recombinant ATP-Citrate Lyase”
T1 sequence (P16638 whole entry): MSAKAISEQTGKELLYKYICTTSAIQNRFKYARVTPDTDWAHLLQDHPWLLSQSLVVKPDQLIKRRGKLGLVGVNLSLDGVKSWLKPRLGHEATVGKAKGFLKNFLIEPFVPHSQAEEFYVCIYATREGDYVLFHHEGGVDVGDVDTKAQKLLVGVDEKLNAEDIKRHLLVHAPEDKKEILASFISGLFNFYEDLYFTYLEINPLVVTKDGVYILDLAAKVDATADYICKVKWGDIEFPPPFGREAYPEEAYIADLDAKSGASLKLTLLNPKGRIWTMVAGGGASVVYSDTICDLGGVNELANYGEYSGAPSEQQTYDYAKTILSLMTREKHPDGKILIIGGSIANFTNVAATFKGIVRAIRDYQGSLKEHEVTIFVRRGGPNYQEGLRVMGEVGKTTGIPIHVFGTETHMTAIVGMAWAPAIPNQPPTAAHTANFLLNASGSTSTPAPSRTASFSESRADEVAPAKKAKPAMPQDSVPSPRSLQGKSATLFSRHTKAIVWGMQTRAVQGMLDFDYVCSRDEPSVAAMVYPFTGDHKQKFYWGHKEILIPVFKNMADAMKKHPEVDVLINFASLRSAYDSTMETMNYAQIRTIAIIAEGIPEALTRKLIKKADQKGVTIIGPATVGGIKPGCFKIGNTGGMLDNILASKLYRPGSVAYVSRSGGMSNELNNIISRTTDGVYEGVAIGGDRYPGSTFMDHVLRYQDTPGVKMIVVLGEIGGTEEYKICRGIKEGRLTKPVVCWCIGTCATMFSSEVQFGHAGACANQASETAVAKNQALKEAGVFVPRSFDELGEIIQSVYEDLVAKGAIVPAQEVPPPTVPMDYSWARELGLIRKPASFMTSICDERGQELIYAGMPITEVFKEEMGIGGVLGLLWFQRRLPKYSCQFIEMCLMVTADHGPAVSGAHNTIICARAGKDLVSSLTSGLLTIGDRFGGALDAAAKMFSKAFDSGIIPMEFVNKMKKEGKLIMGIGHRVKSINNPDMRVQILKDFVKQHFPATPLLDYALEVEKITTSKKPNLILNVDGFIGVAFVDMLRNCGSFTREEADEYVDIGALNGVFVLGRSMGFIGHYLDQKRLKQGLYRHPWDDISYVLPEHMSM
How it was run: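 Purified rat ACL or recombinant human ACL was assayed by coupling oxaloacetate formation to malate dehydrogenase reduction with NADH. Buffer: Tris 100 mM pH 8.0, MgCl2 10 mM, KCl 10 mM, DTT 10 mM, plus ATP and NADH. CoA was 200 μM, and citrate was added to 100 μM (its Km) to start the reaction. A340 decrease was followed over 20 min. Ki came from fitting v = Vmax/(2 + [I]/Ki), assuming citrate-competitive inhibition.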

[15] = tested on: HepG2; assay: Percent control of ATP levels in human hepatoma cell line HepG2 at 1000 uM concentration; type: functional; how it was run: as §2
[16] = tested on: HepG2; assay: Percent reduction of fatty acid synthesis in human hepatoma cell line HepG2 at 300 uM concentration; type: functional; design: scale not given: the % may be the effect or the level left; how it was run: as §1
[17] = tested on: HepG2; assay: Percent control of ATP levels in human hepatoma cell line HepG2 at 300 uM concentration; type: functional; how it was run: as §2
[18] = tested on: HepG2; assay: Percent reduction of cholesterol synthesis in human hepatoma cell line HepG2 at 300 uM concentration; type: functional; design: scale not given: the % may be the effect or the level left; how it was run: as §1
[19] = tested on: HepG2; assay: Percent reduction of cholesterol synthesis in human hepatoma cell line, HepG2 at 100 uM concentration; type: functional; design: scale not given: the % may be the effect or the level left; how it was run: as §1

Compound: CC(=O)OCOC(=O)CC(O)(CSCCCCCCc1ccc(Cl)cc1Cl)C(=O)OCOC(C)=O (stereo unspecified)
- Control [1]: 100%
- Control [2]: 111%
- Control [3]: 60%
- Fatty acid synthesis (% of vehicle control) [4]: 16%
- Cholesterol synthesis (% of vehicle control) [5]: 13%

Compound: CCOC(=O)CC(O)(CSCCCCCCc1ccc(Cl)cc1Cl)C(=O)OCC (stereo unspecified)
- Control [6]: 86%
- Control [7]: 91%
- Control [1]: 6%
- Control [8]: 3%
- Control [9]: 81%

- Ki [14]: 6.8 µM
Compound: O=C(O)CC(O)(CSCCCCCc1ccc(Cl)cc1Cl)C(=O)O (stereo unspecified)
- Control [10]: 104%
- Control [11]: 96%
- Control [12]: 84%
- Fatty acid synthesis (% of vehicle control) [4]: 16%
- Control [13]: 102%
- Cholesterol synthesis (% of vehicle control) [5]: 14%

Compound: O=C(O)C[C@@](O)(C(=O)O)[C@H](O)C(=O)O
- Control [15]: 104%
- Control [16]: 79%
- Control [1]: 87%
- Control [17]: 103%
- Fatty acid synthesis (% of vehicle control) [4]: 57%
- Control [18]: 40%
- Cholesterol synthesis (% of vehicle control) [5]: 15%
- Control [19]: 110%
- Control [9]: 100%
